# Data reported in ChEMBL document CHEMBL1148714, “Design, synthesis, and in vivo SAR of a novel series of pyrazolines as potent selective androgen receptor modulators” (2007).
# The source made the active and inactive calls. The rule behind the calls is not given here.
# How the values were obtained:
# Rattus norvegicus [1] = test: Stimulation of prostate weight in castrated immature Sprague-Dawley rat at 2 mg/day, po after 5 days; format: functional, Prostate gland
# Procedure, shortened: (§1)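 Immature (~50 g) castrated male Sprague Dawley rats dosed once daily for 5 days. Test article given p.o. at 2 mg/day in 20% cyclodextrin; testosterone propionate reference given at 1 mg/day s.c. in sesame oil. Ventral prostate and levator ani wet weights taken on day 6, adjusted to body weight. % stimulation uses vehicle = 0% and testosterone = 100%. n = 3/group.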
# Rattus norvegicus [2] = test: Stimulation of levator ani muscle weight in castrated immature Sprague-Dawley rat at 2 mg/day, po after 5 days; format: functional; procedure, shortened: as §1
# Rattus norvegicus [3] = species: Rattus norvegicus; test: Stimulation of levator ani muscle weight in castrated immature Sprague-Dawley rat; format: functional
# Procedure, shortened: (§2)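 Immature (~50 g) castrated male Sprague Dawley rats given oral doses once daily at 0.1, 0.3, 1, 3 mg/day. Ventral prostate and levator ani wet weights adjusted to body weight. % stimulation uses vehicle = 0% and testosterone-treated (1 mg/day) group = 100%; ED50 derived from the four-point dose series. n = 3/group.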
# Rattus norvegicus [4] = species: Rattus norvegicus; test: Stimulation of prostate weight in castrated immature Sprague-Dawley rat; format: functional, Prostate gland; procedure, shortened: as §2
# Rattus norvegicus [5] = species: Rattus norvegicus; test: Inhibition of prostate weight in castrated immature male Sprague-Dawley rat at 2 mg/day relative to control; format: functional, Prostate gland
# Procedure, shortened: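 Immature (~50 g) castrated male Sprague Dawley rats; test article orally at 2 mg/day once daily for 5 days, with testosterone propionate 0.1 mg/day s.c. in sesame oil. Ventral prostate wet weight taken on day 6 after CO2 euthanasia, adjusted to body weight. Inhibition given as % of testosterone-enhanced weight, vehicle group = 100% and testosterone-alone group = 0%. n = 3/group.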
# Rattus norvegicus [6] = test: Inhibition of prostate weight in intact Sprague-Dawley rat at 30 mg/kg relative to control; format: functional; settings: Prostate gland
# Rattus norvegicus [7] = species: Rattus norvegicus; test: Stimulation of levator ani muscle weight in castrated Sprague-Dawley rat; format: functional
# Procedure, shortened: (§3)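 Mature (150–200 g) castrated male Sprague Dawley rats dosed by oral gavage once daily for 14 days in 20% cyclodextrin or 0.5% methylcellulose. Five-point doses: 0.3, 1, 3, 10, 30 mg/kg. Testosterone propionate reference given at 5 mg/kg s.c. in sesame oil. Ventral prostate and levator ani wet weights taken on day 15, adjusted to body weight. % stimulation uses vehicle = 0% and testosterone = 100%; ED50 derived from the doses. n = 3.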
# Rattus norvegicus [8] = species: Rattus norvegicus; test: Stimulation of prostate weight in castrated Sprague-Dawley rat; format: functional; settings: Prostate gland; procedure, shortened: as §3
# Rattus norvegicus [9] = test: Stimulation of prostate weight in castrated Sprague-Dawley rat at 30 mg/kg; format: functional, Prostate gland; procedure, shortened: as §3
# Rattus norvegicus [10] = species: Rattus norvegicus; test: Stimulation of levator ani muscle weight in castrated immature Sprague-Dawley rat at 3 mg/day; format: functional; procedure, shortened: as §2
# Rattus norvegicus [11] = species: Rattus norvegicus; test: Stimulation of prostate weight in castrated immature Sprague-Dawley rat at 3 mg/day; format: functional, Prostate gland; procedure, shortened: as §2
# Rattus norvegicus [12] = test: Stimulation of levator ani muscle weight in castrated Sprague-Dawley rat at 30 mg/kg; format: functional; procedure, shortened: as §3
# Rattus norvegicus [13] = test: Stimulation of prostate weight in castrated immature Sprague-Dawley rat at 1 mg/day, sc; format: functional, Prostate gland
# Rattus norvegicus [14] = test: Stimulation of levator ani muscle weight in castrated immature Sprague-Dawley rat at 1 mg/day, sc; format: functional
SMILES,Activity (Rattus norvegicus [1]) [%],Activity (Rattus norvegicus [2]) [%],other results
CC(=O)Nc1ccc(C2=NNC(C)(C(=O)Nc3ccc(C#N)c(C(F)(F)F)c3)C2)cc1 (stereo not given),16,57,
CC1=NOC(C)(C(=O)Nc2ccc(C#N)c(C(F)(F)F)c2)C1 (stereo not given),<10,<10,
CC1(C(=O)Nc2ccc(C#N)c(C(F)(F)F)c2)CC(C(F)(F)C(F)(F)F)=NN1 (stereo not given),<10,15,
CC(=O)Nc1ccc(CC2=NNC(C)(C(=O)Nc3ccc(C#N)c(C(F)(F)F)c3)C2)cc1 (stereo not given),24,51,
CC1(C(=O)Nc2ccc(C#N)c(C(F)(F)F)c2)CC(C(F)(F)F)=NN1C(=O)C(F)(F)F (stereo not given),30,70,
CCN1N=C(C(F)(F)F)C[C@@]1(C)C(=O)Nc1ccc(C#N)c(C(F)(F)F)c1,,,ED50 (Rattus norvegicus [3]): 0.12 mg/day; ED50 (Rattus norvegicus [4]): 2.2 mg/day; Inhibition (Rattus norvegicus [5]): 18%
CC1(C(=O)Nc2ccc(C#N)c(C(F)(F)F)c2)CC=NN1 (stereo not given),<10,<10,
CCO/C(=N\c1ccc(C#N)c(C(F)(F)F)c1)C1(C)CC(C(F)(F)F)=NN1 (stereo not given),22,75,ED50 (Rattus norvegicus [3]): 0.25 mg/day
CCOC(=O)C1=NNC(C)(C(=O)Nc2ccc([N+](=O)[O-])c(C(F)(F)F)c2)C1 (stereo not given),<10,<10,
N#Cc1ccc(NC(=O)C2(C(F)(F)F)CC(C(F)(F)F)=NN2)cc1C(F)(F)F (stereo not given),13,37,
CC(C)(C)C1=NNC(C)(C(=O)Nc2ccc(C#N)c(C(F)(F)F)c2)C1 (stereo not given),<10,36,
C[C@](O)(CS(=O)(=O)c1ccc(F)cc1)C(=O)Nc1ccc(C#N)c(C(F)(F)F)c1 [(R)-BICALUTAMIDE],,,Inhibition (Rattus norvegicus [5]): 70%; inhibition in vivo at 30 mg/kg (Rattus norvegicus [6]): 67%
CCN1N=C(C)CC1(C)C(=O)Nc1ccc(C#N)c(C(F)(F)F)c1 (stereo not given),18,55,
CC1(C(=O)Nc2ccc(Br)c(C(F)(F)F)c2)CC(C(F)(F)F)=NN1 (stereo not given),12,41,
CC1(C(=O)Nc2cc(C(F)(F)F)c(C#N)cc2C#N)CC(C(F)(F)F)=NN1 (stereo not given),<10,<10,
CC(C)C(=O)Nc1ccc([N+](=O)[O-])c(C(F)(F)F)c1 [FLUTAMIDE],,,inhibition in vivo at 30 mg/kg (Rattus norvegicus [6]): 51%
CCCC1=NNC(C)(C(=O)Nc2ccc(C#N)c(C(F)(F)F)c2)C1 (stereo not given),<10,<10,
CC1(C(=O)Nc2ccc(Cl)c(C(F)(F)F)c2)CC(C(F)(F)F)=NN1 (stereo not given),<10,15,
CC1=NNC(C)(C(=O)Nc2ccc(C#N)c(C(F)(F)F)c2)C1 (stereo not given),29,62,
CC(=O)Nc1ccc(C2=NNC(C)(C(=O)Nc3ccc(Cl)c(C(F)(F)F)c3)C2)cc1 (stereo not given),<10,17,
CCC1(C(=O)Nc2ccc(C#N)c(C(F)(F)F)c2)CC(C(F)(F)F)=NN1 (stereo not given),24,67,ED50 (Rattus norvegicus [7]): 21 mg/kg; ED50 (Rattus norvegicus [8]): > 30 mg/kg; Activity (Rattus norvegicus [9]): 19%
CC1(C(=O)Nc2ccc(C#N)c(C(F)(F)F)c2)CC(CC(F)(F)F)=NN1 (stereo not given),<10,10,
C[C@]1(C(=O)Nc2ccc(C#N)c(C(F)(F)F)c2)CC(C(F)(F)F)=NN1,,,ED50 (Rattus norvegicus [3]): 0.86 mg/day; ED50 (Rattus norvegicus [4]): 0.94 mg/day; Activity (Rattus norvegicus [10]): 49%; Activity (Rattus norvegicus [11]): 29%; Inhibition (Rattus norvegicus [5]): 22%; ED50 (Rattus norvegicus [7]): > 30 mg/kg; ED50 (Rattus norvegicus [8]): > 30 mg/kg; inhibition in vivo at 30 mg/kg (Rattus norvegicus [6]): 25%; Activity (Rattus norvegicus [12]): 9%; Activity (Rattus norvegicus [9]): 4%
CC1(C(=O)Nc2ccc([N+](=O)[O-])c(C(F)(F)F)c2)CC(c2ccc(F)cc2)=NN1 (stereo not given),<10,18,
CCO/C(=N\c1ccc(C#N)c(C(F)(F)F)c1)[C@]1(C)CC(C(F)(F)F)=NN1,,,ED50 (Rattus norvegicus [3]): 0.86 mg/day; ED50 (Rattus norvegicus [4]): >3 mg/day; Inhibition (Rattus norvegicus [5]): 27%
CC(=O)Nc1ccc(C2=NNC(C)(C(=O)Nc3ccc(C#N)c(C#N)c3)C2)cc1 (stereo not given),<10,<10,
C[C@@]1(C(=O)Nc2ccc(C#N)c(C(F)(F)F)c2)CC(C(F)(F)F)=NN1,,,ED50 (Rattus norvegicus [3]): 0.11 mg/day; ED50 (Rattus norvegicus [4]): 0.76 mg/day; Activity (Rattus norvegicus [10]): 90%; Activity (Rattus norvegicus [11]): 51%; Inhibition (Rattus norvegicus [5]): 40%; ED50 (Rattus norvegicus [7]): 3.8 mg/kg; ED50 (Rattus norvegicus [8]): > 30 mg/kg; inhibition in vivo at 30 mg/kg (Rattus norvegicus [6]): 33%; Activity (Rattus norvegicus [12]): 120%; Activity (Rattus norvegicus [9]): 46%

SMILES,Activity (Rattus norvegicus [1]) [%],Activity (Rattus norvegicus [2]) [%],other results
CC1(C(=O)Nc2cc(C(F)(F)F)c(C#N)cc2Cl)CC(C(F)(F)F)=NN1 (stereo not given),15,57,
CCSc1cc(C#N)c(C(F)(F)F)cc1NC(=O)C1(C)CC(C(F)(F)F)=NN1 (stereo not given),<10,42,
CCC1=NNC(C)(C(=O)Nc2ccc(C#N)c(C(F)(F)F)c2)C1 (stereo not given),<10,<10,
CC1(C(=O)Nc2ccc(Cl)c(Cl)c2)CC(C(F)(F)F)=NN1 (stereo not given),10,<10,
CC(=O)Nc1cccc(C2=NNC(C)(C(=O)Nc3ccc(C#N)c(C(F)(F)F)c3)C2)c1 (stereo not given),<10,<10,
CC1(C(=O)Nc2ccc(C#N)c(C(F)(F)F)c2)CC(C(F)(F)F)=NN1 (stereo not given),28,71,ED50 (Rattus norvegicus [7]): 7.9 mg/kg; ED50 (Rattus norvegicus [8]): > 30 mg/kg; Activity (Rattus norvegicus [6]): inactive; Activity (Rattus norvegicus [9]): 25%
CCN1N=C(C(F)(F)F)C[C@]1(C)C(=O)Nc1ccc(C#N)c(C(F)(F)F)c1,,,ED50 (Rattus norvegicus [3]): 0.45 mg/day; ED50 (Rattus norvegicus [4]): >3 mg/day; Inhibition (Rattus norvegicus [5]): <10%
CCO/C(=N\c1ccc(C#N)c(C(F)(F)F)c1)[C@@]1(C)CC(C(F)(F)F)=NN1,,,ED50 (Rattus norvegicus [3]): 0.1 mg/day; ED50 (Rattus norvegicus [4]): 0.16 mg/day; Inhibition (Rattus norvegicus [5]): <10%
CC1(C(=O)Nc2ccc(C#N)c(C(F)(F)F)c2)CC(c2ccc(F)cc2)=NO1 (stereo not given),<10,<10,
CO/C(=N\c1ccc(C#N)c(C(F)(F)F)c1)C1(C)CC(C(F)(F)F)=NN1 (stereo not given),30,86,
CC1(C(=O)Nc2cc(C(F)(F)F)c(C#N)cc2I)CC(C(F)(F)F)=NN1 (stereo not given),47,86,
CC(=O)Nc1ccc(C2=NNC(C)(C(=O)Nc3ccc([N+](=O)[O-])c(C(F)(F)F)c3)C2)cc1 (stereo not given),15,35,
CC1=NNC(C(=O)Nc2ccc(C#N)c(C(F)(F)F)c2)(C(F)(F)F)C1 (stereo not given),46,64,
CCC(=O)O[C@H]1CC[C@H]2[C@@H]3CCC4=CC(=O)CC[C@]4(C)[C@H]3CC[C@]12C [TESTOSTERONE PROPIONATE],,,Activity (Rattus norvegicus [13]): 100%; Activity (Rattus norvegicus [14]): 100%; ED50 (Rattus norvegicus [3]): 0.1 mg/day; ED50 (Rattus norvegicus [4]): 0.1 mg/day; ED50 (Rattus norvegicus [7]): 0.17 mg/kg; ED50 (Rattus norvegicus [8]): 0.25 mg/kg
CN1N=C(C(F)(F)F)CC1(C)C(=O)Nc1ccc(C#N)c(C(F)(F)F)c1 (stereo not given),<10,44,
CC(C)C1=NNC(C)(C(=O)Nc2ccc(C#N)c(C(F)(F)F)c2)C1 (stereo not given),<10,<10,
CC(=O)Nc1ccc(C2=NN(C)C(C)(C(=O)Nc3ccc(C#N)c(C(F)(F)F)c3)C2)cc1 (stereo not given),<10,<10,
CC1(C(=O)Nc2ccc([N+](=O)[O-])c(C(F)(F)F)c2)CC(c2ccc(NC(=O)C(F)(F)F)cc2)=NN1 (stereo not given),10,21,
CC1(C(=O)Nc2ccc(C#N)cc2)CC(C(F)(F)F)=NN1 (stereo not given),<10,<10,
CCc1cc(C#N)c(C(F)(F)F)cc1NC(=O)C1(C)CC(C(F)(F)F)=NN1 (stereo not given),<10,<10,
CC1(C(=O)Nc2ccc(C#N)c(C(F)(F)F)c2)CC(c2ccc(F)cc2)=NN1 (stereo not given),20,44,
CCN1N=C(C(F)(F)F)CC1(C)C(=O)Nc1ccc(C#N)c(C(F)(F)F)c1 (stereo not given),47,95,
CC1(C(=O)Nc2ccc([N+](=O)[O-])c(C(F)(F)F)c2)CC(C(F)(F)F)=NN1 (stereo not given),38,21,
CCCC1(C(=O)Nc2ccc(C#N)c(C(F)(F)F)c2)CC(C(F)(F)F)=NN1 (stereo not given),<10,18,
COc1cc(C#N)c(C(F)(F)F)cc1NC(=O)C1(C)CC(C(F)(F)F)=NN1 (stereo not given),18,52,
CCc1c(NC(=O)C2(C)CC(C(F)(F)F)=NN2)ccc(C#N)c1C(F)(F)F (stereo not given),14,88,ED50 (Rattus norvegicus [7]): 17 mg/kg; ED50 (Rattus norvegicus [8]): > 30 mg/kg; Activity (Rattus norvegicus [9]): 18%
